Test system: HEK-293T
Assay: Multiplex assay against HEK293T
Format: toxicity, cell-based
Conditions: human
Procedure, shortened: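 Live cells carried four stains from seeding: Hoechst33342, BioTracker Green Microtubule Cytoskeleton Dye, MitoTracker Red and Annexin V Alexa Fluor 680. They were imaged on a CQ1 microscope at 37°C and 5% CO2 after compound addition. Using CellPathfinder machine-learning gating, cells were split into Hoechst high-intensity objects or normal cells, normal cells into healthy, pyknosed or fragmented nuclei, and pyknosed cells into mitotic or apoptotic; tubulin, mitochondrial-mass and membrane-permeability phenotypes are per cents of healthy-nucleus cells.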

[1] = 12 h, 1 µM, compound concentration 1 uM, replicate 1
[2] = 12 h, 1 µM, compound concentration 1 uM, replicate 2
[3] = 12 h, 10 µM, compound concentration 10 uM, replicate 1
[4] = 12 h, 10 µM, compound concentration 10 uM, replicate 2
[5] = 24 h, 1 µM, compound concentration 1 uM, replicate 1
[6] = 24 h, 1 µM, compound concentration 1 uM, replicate 2
[7] = 24 h, 10 µM, compound concentration 10 uM, replicate 1
[8] = 24 h, 10 µM, compound concentration 10 uM, replicate 2
[9] = 48 h, 1 µM, compound concentration 1 uM, replicate 1
[10] = 48 h, 1 µM, compound concentration 1 uM, replicate 2
[11] = 48 h, 10 µM, compound concentration 10 uM, replicate 1
[12] = 48 h, 10 µM, compound concentration 10 uM, replicate 2

C[C@@H]1C[C@H]2[C@@H]3CCC4=CC(=O)C=C[C@]4(C)[C@@]3(F)[C@@H](O)C[C@]2(C)[C@@]1(O)C(=O)CO [DEXAMETHASONE]
Population Apoptotic (%) [1]: 37%
Population Fragmented Nuclei (%) [1]: 8%
Population Healthy Nuclei (%) [1]: 78%
Population Hoechst High Intensity Objects (%) [1]: 2%
Population Membrane Permeable-Phenotype (%) [1]: 1%
Population Mitochondria Different-Phenotype (%) [1]: 45%
Population Mitotic Cells (%) [1]: 62%
Population Normal (%) [1]: 97%
Population Pyknosed Nuclei (%) [1]: 12%
Population Tubulin-Different-Phenotype (%) [1]: 24%
Total Cell Count [1]: 420
Population Apoptotic (%) [2]: 53%
Population Fragmented Nuclei (%) [2]: 7%
Population Healthy Nuclei (%) [2]: 80%
Population Hoechst High Intensity Objects (%) [2]: 8%
Population Membrane Permeable-Phenotype (%) [2]: 0%
Population Mitochondria Different-Phenotype (%) [2]: 62%
Population Mitotic Cells (%) [2]: 46%
Population Normal (%) [2]: 91%
Population Tubulin-Different-Phenotype (%) [2]: 26%
Total Cell Count [2]: 372
Population Apoptotic (%) [3]: 37%
Population Fragmented Nuclei (%) [3]: 7%
Population Healthy Nuclei (%) [3]: 79%
Population Hoechst High Intensity Objects (%) [3]: 6%
Population Membrane Permeable-Phenotype (%) [3]: 0%
Population Mitochondria Different-Phenotype (%) [3]: 44%
Population Mitotic Cells (%) [3]: 62%
Population Normal (%) [3]: 93%
Population Pyknosed Nuclei (%) [3]: 13%
Population Tubulin-Different-Phenotype (%) [3]: 33%
Total Cell Count [3]: 374
Population Apoptotic (%) [4]: 44%
Population Fragmented Nuclei (%) [4]: 5%
Population Healthy Nuclei (%) [4]: 81%
Population Hoechst High Intensity Objects (%) [4]: 14%
Population Mitochondria Different-Phenotype (%) [4]: 69%
Population Mitotic Cells (%) [4]: 55%
Population Normal (%) [4]: 85%
Population Tubulin-Different-Phenotype (%) [4]: 39%
Total Cell Count [4]: 436
Population Apoptotic (%) [5]: 31%
Population Fragmented Nuclei (%) [5]: 9%
Population Healthy Nuclei (%) [5]: 78%
Population Hoechst High Intensity Objects (%) [5]: 4%
Population Membrane Permeable-Phenotype (%) [5]: 0%
Population Mitochondria Different-Phenotype (%) [5]: 30%
Population Mitotic Cells (%) [5]: 68%
Population Normal (%) [5]: 95%
Population Pyknosed Nuclei (%) [5]: 12%
Population Tubulin-Different-Phenotype (%) [5]: 17%
Total Cell Count [5]: 569
Population Apoptotic (%) [6]: 42%
Population Fragmented Nuclei (%) [6]: 12%
Population Healthy Nuclei (%) [6]: 79%
Population Hoechst High Intensity Objects (%) [6]: 7%
Population Mitochondria Different-Phenotype (%) [6]: 45%
Population Mitotic Cells (%) [6]: 57%
Population Normal (%) [6]: 92%
Population Pyknosed Nuclei (%) [6]: 8%
Total Cell Count [6]: 499
Population Apoptotic (%) [7]: 36%
Population Fragmented Nuclei (%) [7]: 8%
Population Healthy Nuclei (%) [7]: 74%
Population Hoechst High Intensity Objects (%) [7]: 6%
Population Membrane Permeable-Phenotype (%) [7]: 0%
Population Mitochondria Different-Phenotype (%) [7]: 30%
Population Mitotic Cells (%) [7]: 63%
Population Normal (%) [7]: 93%
Population Pyknosed Nuclei (%) [7]: 16%
Population Tubulin-Different-Phenotype (%) [7]: 29%
Total Cell Count [7]: 453
Population Apoptotic (%) [8]: 44%
Population Fragmented Nuclei (%) [8]: 9%
Population Healthy Nuclei (%) [8]: 79%
Population Hoechst High Intensity Objects (%) [8]: 15%
Population Mitochondria Different-Phenotype (%) [8]: 43%
Population Mitotic Cells (%) [8]: 56%
Population Normal (%) [8]: 84%
Population Pyknosed Nuclei (%) [8]: 11%
Population Tubulin-Different-Phenotype (%) [8]: 22%
Total Cell Count [8]: 513
Population Apoptotic (%) [9]: 30%
Population Fragmented Nuclei (%) [9]: 15%
Population Healthy Nuclei (%) [9]: 77%
Population Hoechst High Intensity Objects (%) [9]: 1%
Population Membrane Permeable-Phenotype (%) [9]: 1%
Population Mitochondria Different-Phenotype (%) [9]: 18%
Population Mitotic Cells (%) [9]: 69%
Population Normal (%) [9]: 98%
Population Pyknosed Nuclei (%) [9]: 7%
Population Tubulin-Different-Phenotype (%) [9]: 12%
Total Cell Count [9]: 915
Population Apoptotic (%) [10]: 27%
Population Healthy Nuclei (%) [10]: 78%
Population Hoechst High Intensity Objects (%) [10]: 3%
Population Membrane Permeable-Phenotype (%) [10]: 0%
Population Mitochondria Different-Phenotype (%) [10]: 27%
Population Mitotic Cells (%) [10]: 72%
Population Normal (%) [10]: 96%
Population Pyknosed Nuclei (%) [10]: 6%
Population Tubulin-Different-Phenotype (%) [10]: 15%
Total Cell Count [10]: 685
Population Apoptotic (%) [11]: 25%
Population Fragmented Nuclei (%) [11]: 15%
Population Healthy Nuclei (%) [11]: 76%
Population Hoechst High Intensity Objects (%) [11]: 3%
Population Membrane Permeable-Phenotype (%) [11]: 0%
Population Mitochondria Different-Phenotype (%) [11]: 18%
Population Mitotic Cells (%) [11]: 75%
Population Normal (%) [11]: 96%
Population Pyknosed Nuclei (%) [11]: 7%
Population Tubulin-Different-Phenotype (%) [11]: 14%
Total Cell Count [11]: 760
Population Apoptotic (%) [12]: 50%
Population Fragmented Nuclei (%) [12]: 16%
Population Hoechst High Intensity Objects (%) [12]: 6%
Population Mitochondria Different-Phenotype (%) [12]: 28%
Population Mitotic Cells (%) [12]: 49%
Population Normal (%) [12]: 93%
Population Tubulin-Different-Phenotype (%) [12]: 19%
Total Cell Count [12]: 756

CC[C@H]1OC(=O)[C@H](C)[C@@H](O[C@H]2C[C@@](C)(OC)[C@@H](O)[C@H](C)O2)[C@H](C)[C@@H](O[C@@H]2O[C@H](C)C[C@H](N(C)C)[C@H]2O)[C@@]2(C)CC(C)=C(O2)[C@H](C)[C@@H](O)[C@]1(C)O
Population Apoptotic (%) [1]: 35%
Population Fragmented Nuclei (%) [1]: 8%
Population Healthy Nuclei (%) [1]: 74%
Population Hoechst High Intensity Objects (%) [1]: 6%
Population Membrane Permeable-Phenotype (%) [1]: 0%
Population Mitochondria Different-Phenotype (%) [1]: 56%
Population Mitotic Cells (%) [1]: 64%
Population Normal (%) [1]: 93%
Population Pyknosed Nuclei (%) [1]: 17%
Population Tubulin-Different-Phenotype (%) [1]: 41%
Total Cell Count [1]: 367
Population Apoptotic (%) [2]: 45%
Population Fragmented Nuclei (%) [2]: 3%
Population Healthy Nuclei (%) [2]: 84%
Population Hoechst High Intensity Objects (%) [2]: 7%
Population Mitochondria Different-Phenotype (%) [2]: 72%
Population Mitotic Cells (%) [2]: 54%
Population Normal (%) [2]: 92%
Population Pyknosed Nuclei (%) [2]: 11%
Population Tubulin-Different-Phenotype (%) [2]: 27%
Total Cell Count [2]: 300
Population Apoptotic (%) [3]: 55%
Population Fragmented Nuclei (%) [3]: 8%
Population Healthy Nuclei (%) [3]: 71%
Population Hoechst High Intensity Objects (%) [3]: 13%
Population Membrane Permeable-Phenotype (%) [3]: 0%
Population Mitochondria Different-Phenotype (%) [3]: 87%
Population Mitotic Cells (%) [3]: 44%
Population Normal (%) [3]: 86%
Population Pyknosed Nuclei (%) [3]: 19%
Population Tubulin-Different-Phenotype (%) [3]: 76%
Total Cell Count [3]: 383
Population Apoptotic (%) [4]: 56%
Population Fragmented Nuclei (%) [4]: 11%
Population Healthy Nuclei (%) [4]: 72%
Population Hoechst High Intensity Objects (%) [4]: 10%
Population Mitochondria Different-Phenotype (%) [4]: 91%
Population Mitotic Cells (%) [4]: 43%
Population Normal (%) [4]: 89%
Population Pyknosed Nuclei (%) [4]: 16%
Population Tubulin-Different-Phenotype (%) [4]: 77%
Total Cell Count [4]: 217
Population Apoptotic (%) [5]: 20%
Population Fragmented Nuclei (%) [5]: 8%
Population Healthy Nuclei (%) [5]: 78%
Population Hoechst High Intensity Objects (%) [5]: 3%
Population Membrane Permeable-Phenotype (%) [5]: 0%
Population Mitochondria Different-Phenotype (%) [5]: 35%
Population Mitotic Cells (%) [5]: 79%
Population Normal (%) [5]: 96%
Population Pyknosed Nuclei (%) [5]: 13%
Population Tubulin-Different-Phenotype (%) [5]: 24%
Total Cell Count [5]: 493
Population Apoptotic (%) [6]: 35%
Population Hoechst High Intensity Objects (%) [6]: 6%
Population Mitochondria Different-Phenotype (%) [6]: 49%
Population Mitotic Cells (%) [6]: 64%
Population Normal (%) [6]: 93%
Population Pyknosed Nuclei (%) [6]: 12%
Population Tubulin-Different-Phenotype (%) [6]: 22%
Total Cell Count [6]: 371
Population Apoptotic (%) [7]: 42%
Population Fragmented Nuclei (%) [7]: 9%
Population Healthy Nuclei (%) [7]: 75%
Population Hoechst High Intensity Objects (%) [7]: 11%
Population Membrane Permeable-Phenotype (%) [7]: 0%
Population Mitochondria Different-Phenotype (%) [7]: 74%
Population Mitotic Cells (%) [7]: 57%
Population Normal (%) [7]: 88%
Population Pyknosed Nuclei (%) [7]: 15%
Population Tubulin-Different-Phenotype (%) [7]: 75%
Total Cell Count [7]: 499
Population Apoptotic (%) [8]: 70%
Population Fragmented Nuclei (%) [8]: 10%
Population Healthy Nuclei (%) [8]: 71%
Population Hoechst High Intensity Objects (%) [8]: 10%
Population Mitochondria Different-Phenotype (%) [8]: 87%
Population Mitotic Cells (%) [8]: 29%
Population Normal (%) [8]: 89%
Population Pyknosed Nuclei (%) [8]: 18%
Population Tubulin-Different-Phenotype (%) [8]: 80%
Total Cell Count [8]: 254
Population Apoptotic (%) [9]: 30%
Population Fragmented Nuclei (%) [9]: 12%
Population Healthy Nuclei (%) [9]: 76%
Population Hoechst High Intensity Objects (%) [9]: 8%
Population Membrane Permeable-Phenotype (%) [9]: 0%
Population Mitochondria Different-Phenotype (%) [9]: 28%
Population Mitotic Cells (%) [9]: 69%
Population Normal (%) [9]: 91%
Population Pyknosed Nuclei (%) [9]: 11%
Population Tubulin-Different-Phenotype (%) [9]: 21%
Total Cell Count [9]: 718
Population Apoptotic (%) [10]: 21%
Population Healthy Nuclei (%) [10]: 78%
Population Hoechst High Intensity Objects (%) [10]: 6%
Population Mitochondria Different-Phenotype (%) [10]: 34%
Population Mitotic Cells (%) [10]: 78%
Population Normal (%) [10]: 93%
Population Pyknosed Nuclei (%) [10]: 9%
Population Tubulin-Different-Phenotype (%) [10]: 20%
Total Cell Count [10]: 584
Population Apoptotic (%) [11]: 50%
Population Fragmented Nuclei (%) [11]: 12%
Population Healthy Nuclei (%) [11]: 74%
Population Hoechst High Intensity Objects (%) [11]: 10%
Population Membrane Permeable-Phenotype (%) [11]: 1%
Population Mitochondria Different-Phenotype (%) [11]: 61%
Population Mitotic Cells (%) [11]: 50%
Population Normal (%) [11]: 89%
Population Pyknosed Nuclei (%) [11]: 12%
Population Tubulin-Different-Phenotype (%) [11]: 56%
Total Cell Count [11]: 671
Population Apoptotic (%) [12]: 53%
Population Healthy Nuclei (%) [12]: 75%
Population Hoechst High Intensity Objects (%) [12]: 12%
Population Membrane Permeable-Phenotype (%) [12]: 0%
Population Mitochondria Different-Phenotype (%) [12]: 84%
Population Mitotic Cells (%) [12]: 46%
Population Normal (%) [12]: 87%
Population Pyknosed Nuclei (%) [12]: 11%
Population Tubulin-Different-Phenotype (%) [12]: 73%
Total Cell Count [12]: 300

Source: ChEMBL document CHEMBL5058577, “EUbOPEN Chemogenomics Library 2 (Multiplex)” (2022)
